Screening data as filed in PubChem.
GAA850 FXN act: activators of GAA850 frataxin (FXN) promoter. HEK293 lucGAA850 FXN promoter luciferase reporter, 24 h; percent of 10 µM SAHA response. activation, % at 6 µM. 0.56% of 360,000 active;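 active = activation above the average of all compounds screened plus 3 SD, cutoff fixed separately per campaign, cut at about 7.5% in these data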;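 note: 0% = DMSO wells and 100% = 10 µM SAHA wells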
CTSL1 counter-1: blocks F. hepatica cathepsin L1 in PFM18AAP counter-screen; 0.49% of 300,000 active; recombinant F. hepatica cathepsin L1, Z-Leu-Arg-MCA fluorescence; inhibition, % at 5.96 µM;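 active = inhibition above the mean of all tested compounds plus 3 SD, set per screening campaign, cut at about 17% in these data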;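 note: 0% = plate median of test compound wells and 100% = 1 µM Z-Phe-Ala-diazomethylketone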
AHR activator: activates the human aryl hydrocarbon receptor | AHR-responsive luciferase reporter cells, luminescence | activation, % at 5 µM | 2.5% of 320,000 active | AID 2796; in the data active = activation above about 47%;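 note: 0% = vehicle wells and 100% = reference agonist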
PfM18AAP inh-1: PfM18AAP enzyme inhibition; 1.2% of 290,000 active; recombinant PfM18AAP, H-Glu-NHMec fluorogenic cleavage; inhibition, % at 7.35 µM;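 active = inhibition above the campaign mean inhibition over all tested compounds plus 3 SD, cut at about 28% in these data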;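 note: 0% = plate median of test compound wells and 100% = 2 mM ZnCl2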
HDAC3 inh: inhibitors of human histone deacetylase 3. recombinant HDAC3, fluorogenic peptide/trypsin coupled, fluorescence. O15379. inhibition, % at 8.3 µM. AID 2718. 0.15% of 320,000 active; in the data active = inhibition above about 26%, passing the limit was not always enough
SENP1 inh: blocks the human SENP1 SUMO protease catalytic domain; 0.21% of 360,000 active; recombinant SENP1 catalytic domain, CyPet-SUMO1-YPet FRET cleavage; AID 624204; Q9P0U3; inhibition, % at 10 µM;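 active = inhibition at least 30% at 10 µM, raw YFP signal under a set limit, fluorescence ratio 0.5 to 1.5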;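 note: 0% = enzyme with DMSO and 100% = no enzyme wells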
Target sequence (Q9P0U3 419-644 limits assumed): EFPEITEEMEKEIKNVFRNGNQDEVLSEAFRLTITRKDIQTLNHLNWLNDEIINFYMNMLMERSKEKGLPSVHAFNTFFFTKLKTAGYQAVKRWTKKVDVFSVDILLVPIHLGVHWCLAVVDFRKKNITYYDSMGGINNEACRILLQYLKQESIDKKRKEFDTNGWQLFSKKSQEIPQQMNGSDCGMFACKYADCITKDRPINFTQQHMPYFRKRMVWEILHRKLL
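Assay system – human recombinant His6-tagged SENP1 catalytic domain enzyme · Input – SENP1 enzyme, 20 pM final · Buffer or medium – Tris pH 8 buffer plus EDTA, NaCl, BME, BSA, NP40, catalase · Schedule – 50 min reaction at room temperature · Technique – FRET read of cyan and yellow fluorescence · Control set – no-enzyme wells low, DMSO-plus-enzyme wells high control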
PfM18AAP inh-2: confirmation of Plasmodium falciparum M18 aspartyl aminopeptidase inhibitors. 28% of 2,400 active. inhibition, % at 7.35 µM. shares compounds with PfM18AAP inh-1. recombinant PfM18AAP, H-Glu-NHMec fluorogenic cleavage;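 active = mean inhibition over replicate wells above the hit cutoff set for the earlier primary screen, cut at about 29% in these data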;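 note: 0% = median of test compound wells and 100% = 2 mM ZnCl2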
CTSL1 counter-2: counter-screen for PFM18AAP inhibitors: confirmation of human cathepsin L inhibitors | shares compounds with PfM18AAP inh-1 | purified cathepsin L1, Z-Leu-Arg-MCA fluorescence | inhibition, % at 5.96 µM | 2,400 tested, under 10 active | AID 2178;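 active = average inhibition across replicates above the hit cutoff set in the earlier primary screen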;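 note: 0% = median of test compound wells and 100% = Z-Phe-Ala-diazomethylketone 1 µM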
Target sequence (P07711 whole entry, looked up): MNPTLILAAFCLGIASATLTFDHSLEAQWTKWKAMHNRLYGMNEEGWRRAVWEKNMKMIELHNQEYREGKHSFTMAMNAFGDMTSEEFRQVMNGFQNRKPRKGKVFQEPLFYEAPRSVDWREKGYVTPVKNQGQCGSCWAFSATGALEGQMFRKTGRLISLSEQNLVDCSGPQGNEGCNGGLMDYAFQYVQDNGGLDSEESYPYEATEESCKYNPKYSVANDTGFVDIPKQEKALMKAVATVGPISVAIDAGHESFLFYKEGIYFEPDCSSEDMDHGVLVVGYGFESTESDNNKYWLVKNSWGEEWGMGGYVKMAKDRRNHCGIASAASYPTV
Active calls of the source: *. Most compounds without a hit are left out; they make up all but 4.2% or so of the library.

O=C1NC(=S)NC(=O)C1=Cc1cccn1-c1ccc(O)cc1 was read as GAA850 FXN act -1, PfM18AAP inh-1 34*, SENP1 inh 1, PfM18AAP inh-2 57* and CTSL1 counter-2 -2.
For CC[n+]1c(/C=C/N(C)c2ccccc2)sc2ccc(Cl)cc21 the results were GAA850 FXN act -1, CTSL1 counter-1 6, AHR activator 18, PfM18AAP inh-1 36*, HDAC3 inh 1, SENP1 inh -73, PfM18AAP inh-2 -47 and CTSL1 counter-2 3.
`COc1ccccc1CCNC1C2CC3CC(C2)CC1C3` (stereo not given) gave GAA850 FXN act -2, CTSL1 counter-1 -1, AHR activator 5, PfM18AAP inh-1 4, HDAC3 inh -4 and SENP1 inh 2.
c1ccc(CN2COC3CCCCCC32)cc1 (stereo not given) was read as SENP1 inh -2.
Screening O=C(OCC(=O)c1ccc([N+](=O)[O-])cc1)/C(=C\c1ccc(Cl)cc1)NC(=O)c1ccccc1 returned GAA850 FXN act -1, CTSL1 counter-1 7, AHR activator 0, PfM18AAP inh-1 40*, HDAC3 inh 2, SENP1 inh 2, PfM18AAP inh-2 4 and CTSL1 counter-2 12.
For O=[N+]([O-])c1c2ccccc2cc2ccccc12 the results were GAA850 FXN act 0, AHR activator 5, HDAC3 inh -3 and SENP1 inh 0.
CCN(CC)c1ccc(N=Cc2c(O)[nH]c(=O)[nH]c2=O)cc1 was read as GAA850 FXN act 2, CTSL1 counter-1 2, AHR activator 3, PfM18AAP inh-1 44*, HDAC3 inh 8, SENP1 inh 24, PfM18AAP inh-2 -36 and CTSL1 counter-2 4.
O=C1NC(=O)N(c2ccc3c(c2)OCO3)C(=O)/C1=C\c1ccsc1 was read as GAA850 FXN act 1, CTSL1 counter-1 -1, AHR activator 3, PfM18AAP inh-1 33*, HDAC3 inh 8, SENP1 inh -2, PfM18AAP inh-2 -59 and CTSL1 counter-2 1.
Screening O=c1[nH]c(=O)n(-c2cccc(F)c2)c(O)c1/C=C1\C=Nc2ccccc21 returned GAA850 FXN act 0, CTSL1 counter-1 0, AHR activator 15, PfM18AAP inh-1 34*, HDAC3 inh 4, SENP1 inh 4, PfM18AAP inh-2 45* and CTSL1 counter-2 -1.
`O=c1[nH]c(=S)[nH]c(O)c1/C=C1/C=c2ccccc2=N1` gave GAA850 FXN act 2, CTSL1 counter-1 1, AHR activator 18, PfM18AAP inh-1 44*, HDAC3 inh 11, SENP1 inh -3, PfM18AAP inh-2 59* and CTSL1 counter-2 -3.
COC(=O)C1=C(c2ccc(F)cc2OCc2ccccc2)C[C@@H]2CC[C@H]1N2C(=O)NCCOc1ccc(OC)cc1 was read as GAA850 FXN act -6, AHR activator 1, HDAC3 inh -2 and SENP1 inh 2.
For Cc1nn(Cc2ccccc2Cl)c(C)c1C(=O)OCC(=O)N1CC(C)OC(C)C1 (stereo not given) the results were GAA850 FXN act 0, CTSL1 counter-1 -4, AHR activator 52*, PfM18AAP inh-1 1, HDAC3 inh -5 and SENP1 inh 5.
Screening COc1ccc(-n2c(/C=C/c3ccc(O)c(OC)c3)nc3ccccc3c2=O)cc1 returned GAA850 FXN act -1, CTSL1 counter-1 0, AHR activator 25, PfM18AAP inh-1 -13, HDAC3 inh 0 and SENP1 inh -25.
Screening CN1C(=O)C(=Cc2ccc(SC3CCCCC3)o2)C(=O)N(C)C1=O returned GAA850 FXN act 2, CTSL1 counter-1 0, AHR activator 4, PfM18AAP inh-1 14, HDAC3 inh -3 and SENP1 inh 9.
For O=C1NC(=O)C(=Cc2ccc(N3CCOCC3)o2)C(=O)N1 the results were GAA850 FXN act 3, CTSL1 counter-1 6, AHR activator 3, PfM18AAP inh-1 11, HDAC3 inh 8 and SENP1 inh 2.
`C[C@]12CCC3C(CC[C@H]4C[C@@H](O)CC[C@]34C)C1C[C@@H](O)C2=O` (stereo not given in full) gave GAA850 FXN act 0, AHR activator -2, HDAC3 inh -8 and SENP1 inh 2.
Cc1ccc(C2=NCC(=O)N(CC(=O)N3CCCCC3)c3sc(C)c(C)c32)cc1 was read as GAA850 FXN act -3, CTSL1 counter-1 2, AHR activator -1, PfM18AAP inh-1 1, HDAC3 inh 2 and SENP1 inh 0.
For Cc1ccc(-n2nc(C)c3c2NC(=O)CSC3c2ccc3c(c2)OCO3)cc1 (stereo not given) the results were GAA850 FXN act -1, CTSL1 counter-1 1, AHR activator 15, PfM18AAP inh-1 35*, HDAC3 inh -3, SENP1 inh -3, PfM18AAP inh-2 -18 and CTSL1 counter-2 3.
Screening O=C(O)c1ccc(-n2c(O)c(/C=C3\C=Nc4ccccc43)c(=O)[nH]c2=O)cc1 returned GAA850 FXN act -1, CTSL1 counter-1 3, AHR activator 13, PfM18AAP inh-1 48*, HDAC3 inh 14, SENP1 inh -34, PfM18AAP inh-2 53* and CTSL1 counter-2 -1.
`S=P(Nn1cnnc1)(c1ccccc1)c1ccccc1` gave GAA850 FXN act -1, CTSL1 counter-1 0, AHR activator 0, PfM18AAP inh-1 44*, HDAC3 inh -1, SENP1 inh 3, PfM18AAP inh-2 49* and CTSL1 counter-2 -3.
For C[C@]12CCC3C(CC[C@@H]4C[C@H](O)CC[C@]34C)C1CCC2=O (stereo not given in full) the results were GAA850 FXN act 0, AHR activator 0, HDAC3 inh 6 and SENP1 inh 1.
For CN1CCN(C(=O)Cc2nc3ccccc3[nH]2)CC1 the results were GAA850 FXN act 2, CTSL1 counter-1 -2, AHR activator 5, PfM18AAP inh-1 4, HDAC3 inh -5 and SENP1 inh -112.
CP(=O)(Nc1ccc(Cl)cc1)c1nc2c(s1)CCCC2 (stereo not given) was read as GAA850 FXN act -2, CTSL1 counter-1 0, AHR activator 70*, PfM18AAP inh-1 2, HDAC3 inh -1 and SENP1 inh 1.
`CC(C(=O)c1ccc(Cl)cc1Cl)n1cncn1` (stereo not given) gave GAA850 FXN act 0, CTSL1 counter-1 0, AHR activator 0, PfM18AAP inh-1 65*, HDAC3 inh -2, SENP1 inh 2, PfM18AAP inh-2 54* and CTSL1 counter-2 -2.
